Assays:
[1] = system: MGC-803; assay: Cytotoxicity against human MGC803 cells assessed as reduction in cell viability measured after 72 hrs by CCK8 assay; assay type: functional, cell-based; conditions: MGC-803, 72 h
Outline: (§1)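 MGC803 or AGS cells (RPMI 1640, 10% FBS, 5% CO₂, 37 °C) plated at 3 × 10³ per well overnight, then exposed to 0.1–10 μM for 72 h. Viability was read by CCK8 absorbance at 450 nm, and IC₅₀ was calculated from the concentration series.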

[2] = system: AGS; assay: Cytotoxicity against human AGS cells assessed as reduction in cell viability measured after 72 hrs by CCK8 assay; assay type: functional, cell-based; outline: as §1
[3] = system: AGS; assay: Induction of apoptosis in human AGS cells assessed as late apoptotic cells at 1 uM measured after 48 hrs FITC-A/PE-A staining based flow cytometry (reference value: 1.89 to 3.49%); assay type: functional
[4] = system: MGC-803; assay: Induction of apoptosis in human MGC803 cells assessed as late apoptotic cells at 0.5 uM measured after 48 hrs FITC-A/PE-A staining based flow cytometry (reference value: 0.9 to 2.18%); assay type: functional
[5] = system: AGS; assay: Induction of apoptosis in human AGS cells assessed as early apoptotic cells at 1 uM measured after 48 hrs FITC-A/PE-A staining based flow cytometry (reference value: 1.77 to 2.91%); assay type: functional
[6] = system: MGC-803; assay: Induction of apoptosis in human MGC803 cells assessed as necrotic cells at 0.5 uM measured after 48 hrs FITC-A/PE-A staining based flow cytometry (reference value: 0.9 to 2.18%); assay type: functional
[7] = system: MGC-803; assay: Induction of apoptosis in human MGC803 cells assessed as viable cells at 5 uM measured after 48 hrs FITC-A/PE-A staining based flow cytometry (reference value: 94.89 to 96.41%); assay type: functional; conditions: MGC-803, 48 h, read-out: Activity
[8] = system: AGS; assay: Induction of apoptosis in human AGS cells assessed as viable cells at 0.5 uM measured after 48 hrs FITC-A/PE-A staining based flow cytometry (reference value: 92.05 to 93.85%); assay type: functional; conditions: read-out: Activity
[9] = system: AGS; assay: Induction of apoptosis in human AGS cells assessed as viable cells at 1 uM measured after 48 hrs FITC-A/PE-A staining based flow cytometry (reference value: 92.05 to 93.85%); assay type: functional; conditions: read-out: Activity
[10] = system: AGS; assay: Induction of apoptosis in human AGS cells assessed as necrotic cells at 0.2 uM measured after 48 hrs FITC-A/PE-A staining based flow cytometry (reference value: 1.35 to 2.69%); assay type: functional
[11] = system: AGS; assay: Induction of apoptosis in human AGS cells assessed as early apoptotic cells at 5 uM measured after 48 hrs FITC-A/PE-A staining based flow cytometry (reference value: 1.77 to 2.91%); assay type: functional
[12] = system: AGS; assay: Induction of apoptosis in human AGS cells assessed as viable cells at 5 uM measured after 48 hrs FITC-A/PE-A staining based flow cytometry (reference value: 92.05 to 93.85%); assay type: functional; conditions: read-out: Activity
[13] = system: AGS; assay: Induction of apoptosis in human AGS cells assessed as necrotic cells at 0.5 uM measured after 48 hrs FITC-A/PE-A staining based flow cytometry (reference value: 1.35 to 2.69%); assay type: functional
[14] = system: MGC-803; assay: Induction of apoptosis in human MGC803 cells assessed as early apoptotic cells at 0.2 uM measured after 48 hrs FITC-A/PE-A staining based flow cytometry (reference value: 0.59 to 3.54%); assay type: functional
[15] = system: MGC-803; assay: Induction of apoptosis in human MGC803 cells assessed as early apoptotic cells at 1 uM measured after 48 hrs FITC-A/PE-A staining based flow cytometry (reference value: 0.59 to 3.54%); assay type: functional
[16] = system: MGC-803; assay: Induction of apoptosis in human MGC803 cells assessed as early apoptotic cells at 0.5 uM measured after 48 hrs FITC-A/PE-A staining based flow cytometry (reference value: 0.59 to 3.54%); assay type: functional
[17] = system: MGC-803; assay: Induction of apoptosis in human MGC803 cells assessed as late apoptotic cells at 0.2 uM measured after 48 hrs FITC-A/PE-A staining based flow cytometry (reference value: 0.9 to 2.18%); assay type: functional
[18] = system: MGC-803; assay: Induction of apoptosis in human MGC803 cells assessed as necrotic cells at 5 uM measured after 48 hrs FITC-A/PE-A staining based flow cytometry (reference value: 0.9 to 2.18%); assay type: functional
[19] = system: MGC-803; assay: Induction of apoptosis in human MGC803 cells assessed as viable cells at 1 uM measured after 48 hrs FITC-A/PE-A staining based flow cytometry (reference value: 94.89 to 96.41%); assay type: functional; conditions: MGC-803, 48 h, read-out: Activity
[20] = system: MGC-803; assay: Induction of apoptosis in human MGC803 cells assessed as necrotic cells at 1 uM measured after 48 hrs FITC-A/PE-A staining based flow cytometry (reference value: 0.9 to 2.18%); assay type: functional
[21] = system: MGC-803; assay: Induction of apoptosis in human MGC803 cells assessed as viable cells at 0.5 uM measured after 48 hrs FITC-A/PE-A staining based flow cytometry (reference value: 94.89 to 96.41%); assay type: functional; conditions: MGC-803, 48 h, read-out: Activity
[22] = system: MGC-803; assay: Induction of apoptosis in human MGC803 cells assessed as late apoptotic cells at 1 uM measured after 48 hrs FITC-A/PE-A staining based flow cytometry (reference value: 0.67 to 0.82%); assay type: functional
[23] = system: AGS; assay: Induction of apoptosis in human AGS cells assessed as necrotic cells at 1 uM measured after 48 hrs FITC-A/PE-A staining based flow cytometry (reference value: 1.35 to 2.69%); assay type: functional
[24] = system: MGC-803; assay: Induction of apoptosis in human MGC803 cells measured after 48 hrs FITC-A/PE-A staining based flow cytometry; assay type: functional, cell-based
[25] = system: AGS; assay: Induction of apoptosis in human AGS cells assessed as early apoptotic cells at 0.2 uM measured after 48 hrs FITC-A/PE-A staining based flow cytometry (reference value: 1.77 to 2.91%); assay type: functional
[26] = system: AGS; assay: Induction of apoptosis in human AGS cells measured after 48 hrs FITC-A/PE-A staining based flow cytometry; assay type: functional, cell-based
[27] = system: AGS; assay: Induction of apoptosis in human AGS cells assessed as late apoptotic cells at 5 uM measured after 48 hrs FITC-A/PE-A staining based flow cytometry (reference value: 1.89 to 3.49%); assay type: functional
[28] = system: MGC-803; assay: Induction of apoptosis in human MGC803 cells assessed as late apoptotic cells at 5 uM measured after 48 hrs FITC-A/PE-A staining based flow cytometry (reference value: 0.67 to 0.82%); assay type: functional
[29] = system: MGC-803; assay: Induction of apoptosis in human MGC803 cells assessed as viable cells at 0.2 uM measured after 48 hrs FITC-A/PE-A staining based flow cytometry (reference value: 94.89 to 96.41%); assay type: functional; conditions: MGC-803, 48 h, read-out: Activity
[30] = system: MGC-803; assay: Induction of apoptosis in human MGC803 cells assessed as early apoptotic cells at 5 uM measured after 48 hrs FITC-A/PE-A staining based flow cytometry (reference value: 0.59 to 3.54%); assay type: functional
[31] = system: AGS; assay: Induction of apoptosis in human AGS cells assessed as early apoptotic cells at 0.5 uM measured after 48 hrs FITC-A/PE-A staining based flow cytometry (reference value: 1.77 to 2.91%); assay type: functional
[32] = system: MGC-803; assay: Induction of apoptosis in human MGC803 cells assessed as necrotic cells at 0.2 uM measured after 48 hrs FITC-A/PE-A staining based flow cytometry (reference value: 0.9 to 2.18%); assay type: functional
[33] = system: AGS; assay: Induction of apoptosis in human AGS cells assessed as viable cells at 0.2 uM measured after 48 hrs FITC-A/PE-A staining based flow cytometry (reference value: 92.05 to 93.85%); assay type: functional; conditions: read-out: Activity
[34] = system: AGS; assay: Induction of apoptosis in human AGS cells assessed as late apoptotic cells at 0.2 uM measured after 48 hrs FITC-A/PE-A staining based flow cytometry (reference value: 1.89 to 3.49%); assay type: functional
[35] = system: AGS; assay: Induction of apoptosis in human AGS cells assessed as necrotic cells at 5 uM measured after 48 hrs FITC-A/PE-A staining based flow cytometry (reference value: 1.35 to 2.69%); assay type: functional
[36] = system: AGS; assay: Induction of apoptosis in human AGS cells assessed as late apoptotic cells at 0.5 uM measured after 48 hrs FITC-A/PE-A staining based flow cytometry (reference value: 1.89 to 3.49%); assay type: functional

Q: Which IC50 [1] does the source give for `C/C=C(\C)C(=O)C1=C2C3=COC(/C=C/[C@@H](C)CC)=CC3=C(Cl)C(=O)[C@@]2(C)OC1=O` [CHAETOVIRIDIN E] here?
A: The IC50 was over 10 µM.

Q: What about the IC50 [2] of the same compound?
A: The IC50 was over 10 µM.

Q: With `CCC(=O)C1=C2C3=CN(C/C=C(\C)CCC=C(C)C)C(/C=C/[C@@H](C)CC)=CC3=C(Cl)C(=O)[C@@]2(C)OC1=O` as the compound, how does the IC50 [1] read?
A: The IC50 was 2.2 µM.

Q: And the IC50 [2]?
A: Its IC50 is 1.2 µM.

Q: Which results are given for `CC[C@H](C)/C=C/C1=CC2=C(Cl)C(=O)[C@@]3(C)OC(=O)C(C(=O)[C@H](C)[C@@H](C)O)=C3C2=CN1C/C=C(\C)CCC=C(C)C`?
A: Activity [3]: 23.07%; Activity [4]: 0.63%; Activity [5]: 18.59%; Activity [6]: 0.73%; viability at 5 µM [7]: 6.51%; viability at 0.5 µM [8]: 88.1%; viability at 1 µM [9]: 53.3%; Activity [10]: 2.94%; Activity [11]: 2.33%; viability at 5 µM [12]: 9.55%; IC50 [1]: 0.78 µM; Activity [13]: 2.92%; Activity [14]: 2.79%; Activity [15]: 1.33%; Activity [16]: 2.55%; Activity [17]: 0.41%; Activity [18]: 1.74%; viability at 1 µM [19]: 85%; Activity [20]: 6.78%; viability at 0.5 µM [21]: 96.1%; Activity [22]: 6.91%; Activity [23]: 5.05%; Activity [24]: Dose-dependent effect; IC50 [2]: 0.12 µM; Activity [25]: 3.16%; Activity [26]: Dose-dependent effect; Activity [27]: 86.44%; Activity [28]: 91.5%; viability at 0.2 µM [29]: 96.1%; Activity [30]: 0.25%; Activity [31]: 3.49%; Activity [32]: 0.7%; viability at 0.2 µM [33]: 89.6%; Activity [34]: 4.34%; Activity [35]: 1.67%; Activity [36]: 5.54%

Q: `CC[C@H](C)/C=C/C1=CC2=C(Cl)C(=O)[C@@]3(C)OC(=O)C(C(=O)[C@H](C)[C@@H](C)O)=C3C2=CN1CC=C(C)C` was tested. Which IC50 [1] did it give?
A: The IC50 was 2.7 µM.

Q: And the IC50 [2]?
A: The IC50 was 6.5 µM.

Q: Which results are given for `CC[C@H](C)/C=C/C1=CC2=C(Cl)C(=O)[C@@]3(C)OC(=O)C(C(=O)[C@@H](C)[C@@H](C)O)=C3C2=CN1CC=C(C)C`?
A: IC50 [1]: 3 µM; IC50 [2]: 2.9 µM

Q: With `CCC(=O)C1=C2C3=CN(CC=C(C)C)C(/C=C/[C@@H](C)CC)=CC3=C(Cl)C(=O)[C@@]2(C)OC1=O` as the compound, how does the IC50 [1] read?
A: The IC50 was 5.8 µM.

Q: And the IC50 [2]?
A: The IC50 was over 10 µM.

From ChEMBL document CHEMBL4610092, “Cytotoxic Nitrogenated Azaphilones from the Deep-Sea-Derived Fungus Chaetomium globosum MP4-S01-7” (J Nat Prod, 2020)
